Experimental data reported in ChEMBL document CHEMBL1121539, “Antitumor structure-activity relations. Nitrosoureas vs. L-1210 leukemia” (J Med Chem, 1980).

Assays:
[1] = tested on: L1210; assay: Tested for 3 log kill of leukemia cells; type: functional, Mus musculus
Outline: (§1)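 L-1210 leukemia cells (10^4) were inoculated intracerebrally into BDF2 mice, and drug was given intraperitoneally. The end point was the dose giving 3 log kill, expressed as log 1/C. The value comes from one or more individual experiments.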

[2] = Partition coefficient (logP); type: physicochemical; details: octanol/water
Outline: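 Shake partitioning between octanol and distilled water gave log P. For carboxylate substituents, log P was taken in 0.1 N NaOH, with Na+ as counterion.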

[3] = tested on: L1210; assay: Toxicity against L-1210 leukemia cells in mice after intraperitoneal administration, activity is expressed as LD10; details: mouse, in vivo, ip
[4] = species on record: Mus musculus; assay: Tested for 3 log kill of leukemia cells (i.e., a reduction of 1000-fold in tumor cells); type: functional; outline: as §1
[5] = tested on: Mus musculus; assay: Tested for toxicity against L-1210 leukemia cells in mice after ip administration, activity is expressed as LD10; type: organism-based; details: in vivo

Compound | log(1/C) [1] | logP ([2]; read-out: logP) | log(1/LD10) [3] | log(1/C) [4] | logP [2] | log(1/LD10) [5]
O=NN(CCCl)C(=O)NC1CCS(=O)(=O)CC1 | 1.93 | 0.19 | 1.22 |  |  | 
CC(C)(Cc1ccccc1)NC(=O)N(CCCl)N=O | 0.737 | 3.42 | -0.422 |  |  | 
CC12CC3(C)CC(C)(C1)CC(NC(=O)N(CCCl)N=O)(C2)C3 | 0.783 | 5.75 | -0.384 |  |  | 
O=NN(CCF)C(=O)NC1CCS(=O)(=O)CC1 | 1.92 | -0.39 | 0.922 |  |  | 
O=NN(CCCl)C(=O)NC1CCC(CC2CCC(NC(=O)N(CCCl)N=O)CC2)CC1 (stereo not drawn) | 1.36 | 6.07 | 0.283 |  |  | 
CC(NC(=O)N(CCCl)N=O)C(=O)O (stereo not drawn) | 0.918 | 0.5 | 0.511 |  |  | 
O=NN(CCCl)C(=O)NC1CS(=O)(=O)CS(=O)(=O)C1 | 1.9 | -0.9 | 0.842 |  |  | 
O=NN(CCCl)C(=O)NC(C(=O)O)C1CCCCC1 (stereo not drawn) | 1.23 | 2.89 | 0.602 |  |  | 
O=NN(CCCl)C(=O)NC1CCC(CCl)CC1 (stereo not drawn) | 1.27 | 3.01 | 0.658 |  |  | 
O=NN(CCCl)C(=O)NC1CSCSC1 | 1.81 | 2.08 | 1.07 |  |  | 
O=NN(CCCl)C(=O)NC12CC3CC(CC(C3)C1)C2 | 1.16 | 3.62 | 0.664 |  |  | 
NC(=O)N(CCCl)N=O | 1.05 | 0.57 | 1.43 |  |  | 
CN(C(=O)N(CC/C=N/C(=O)N(CCCl)N=O)N=O)C1CCCCC1 | 0.353 | 3.19 | -0.207 |  |  | 
CC(C)C1CCC(NC(=O)N(CCF)N=O)CC1 (stereo not drawn) | 1.05 | 3.67 | 0.388 |  |  | 
O=NN(CCF)C(=O)NC1CCC(NC(=O)N(CCCl)N=O)CC1 (stereo not drawn) | 1.37 | 2.41 | 0.595 |  |  | 
Cc1cccc(C)c1NC(=O)N(CCCl)N=O | 1.29 | 2.57 | 0.864 |  |  | 
CCOC(=O)C1CCCC(NC(=O)N(CCCl)N=O)C1 (stereo not drawn) | 1.41 | 2.2 | 0.786 |  |  | 
CC(C)(NC(=O)N(CCCl)N=O)C(=O)O | 0.591 | 0.91 | -0.049 |  |  | 
O=NN(CCCl)C(=O)N[C@H]1CC[C@@H](C(=O)O)CC1 | 1.63 | 1.68 | 1.03 |  |  | 
O=NN(CCCl)C(=O)N[C@H]1CC[C@@H](CC(=O)O)CC1 | 1.35 | 2.22 | 0.701 |  |  | 
O=NN(CCCl)C(=O)N[C@@H]1CCC[C@@H](O)C1 | 1.44 | 1 | 0.795 |  |  | 
COC(=O)[C@H]1CC[C@@H](NC(=O)N(CCCl)N=O)CC1 | 1.51 | 1.89 | 0.733 |  |  | 
CO[C@H]1CC[C@@H](NC(=O)N(CCCl)N=O)CC1 | 1.38 | 2.09 | 0.819 |  |  | 

Compound | log(1/C) [1] | logP ([2]; read-out: logP) | log(1/LD10) [3] | log(1/C) [4] | logP [2] | log(1/LD10) [5]
CC(=O)O[C@H]1CCCC[C@@H]1NC(=O)N(CCCl)N=O | 1.65 | 2.56 | 0.91 |  |  | 
O=NN(CCF)C(=O)N[C@H]1CC[C@@H](C(=O)O)CC1 |  |  |  | 1.06 | 1.1 | 
O=NN(CCCl)C(=O)N[C@H]1CC[C@H](O)CC1 |  |  |  |  | 1.1 | 0.774
O=NN(CCCl)C(=O)N[C@@H]1CCCC[C@@H]1O | 1.32 | 1.75 | 0.698 |  |  | 
CC(=O)O[C@H]1CCCC[C@H]1NC(=O)N(CCCl)N=O | 1.24 | 1.96 | 0.776 |  |  | 
CC(=O)O[C@@H]1[C@@H](OC(C)=O)[C@H](OC(C)=O)CO[C@H]1NC(=O)N(CCCl)N=O | 1.91 | 0.82 | 1.25 |  |  | 
CC1SCC(NC(=O)N(CCCl)N=O)CS1 (stereo not drawn) | 1.61 | 2.49 | 1 |  |  | 
O=NN(CCF)C(=O)NC1C2CC3CC(C2)CC1C3 (stereo not drawn) | 0.797 | 3.04 | 0.592 |  |  | 
O=NN(CCCl)C(=O)NC1CCCCC1NC(=O)N(CCCl)N=O (stereo not drawn) | 1.5 | 3.57 | 0.423 |  |  | 
O=NN(CCCl)C(=O)NC1CCS(=O)(=O)C1 (stereo not drawn) | 1.82 | 0.57 | 1.13 |  |  | 
O=NN(CCCl)C(=O)NC1CCCC(C(=O)O)C1 (stereo not drawn) | 1.47 | 1.86 | 0.912 |  |  | 
O=NN(CCCl)C(=O)NC1C=CCCC1 (stereo not drawn) | 1.16 | 2.45 | 0.848 |  |  | 
O=NN(CCCl)C(=O)NC1CCSCC1 | 2.1 | 2.07 | 1.25 |  |  | 
CC(=O)OCC1CCC(NC(=O)N(CCF)N=O)CC1 (stereo not drawn) | 0.984 | 1.77 | 0.705 |  |  | 
CCC1CCC(NC(=O)N(CCF)N=O)CC1 (stereo not drawn) | 0.736 | 3.26 | 0.515 |  |  | 
CCC1CCC(NC(=O)N(CCCl)N=O)CC1 (stereo not drawn) | 1.27 | 3.84 | 0.445 |  |  | 
O=NN(CCCl)C(=O)NC1CCC(Br)CC1 (stereo not drawn) | 1.24 | 2.67 | 0.571 |  |  | 
O=NN(CCCl)C(=O)NC1CCCC(NC(=O)N(CCCl)N=O)C1 (stereo not drawn) | 1.41 | 2.74 | 0.146 |  |  | 
O=NN(CCCl)C(=O)NC(CCC(=O)O)C(=O)O (stereo not drawn) | 0.87 | 0.6 | 0.037 |  |  | 
CC(=O)OC1OC(C)C(OC(C)=O)C(OC(C)=O)C1NC(=O)N(CCCl)N=O (stereo not drawn) | 1.93 | 1.32 | 1.21 |  |  | 
O=NN(CCCl)C(=O)N[C@H]1C(O)O[C@H](CO)[C@@H](O)[C@@H]1O (stereo in doubt; 75) [CHLOROZOTOCIN] | 1.76 |  | 1.03 |  | -1.02 | 
O=NN(CCCl)C(=O)N[C@H]1C(O)O[C@H](CO)[C@@H](O)[C@@H]1O (stereo in doubt; 103) [CHLOROZOTOCIN] | 1.46 |  | 0.928 |  | -0.66 | 
